An excerpt weighted towards active compounds, which were near 9% of everything screened.
Htt clearance: compounds clearing mutant huntingtin protein; HeLa Exon1htt(103Q)mCFP, aggregate imaging; zero = plate's median compound well; inhibition, % at 1.5 µM; 47,000 compounds, 0.42% hits; AID 853;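 active = inhibition of aggregate fluorescence above about 70%, also judged a hit by eye on the cell image, limit read from the data, passing the limit was not always enough; inconclusive = no rule stated for this call; inactive = not judged a hit on image review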;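 note: cells exposed to compound for three days before fixation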
AP complement: orthogonal test for alternative complement pathway inhibitors. Human serum alternative complement pathway, LPS-coated ELISA, C3 deposition; tested in compound mixtures. inhibition, % at 5 µM. 62,000 compounds, 0.08% hits. AID 1235;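 active = inhibition above 30% in each of the two pooled mixtures holding the compound, so the lower value exceeds 30%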;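 note: 0% = serum in Mg-EGTA without compound and 100% = EDTA serum blank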
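Assay system: human serum alternative complement pathway, C3 deposition on LPS-coated wells; Dosing: 5 µM per compound in ten-compound mixtures; Detection: Anti-C3 ELISA, OD 450 nm; Buffer or medium: Mg2+-EGTA GVB++ buffer containing human serum at 1:15 dilution; Timing: 1 h at 37 °C; Replication: two different pools per compound.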
M1 agonist: M1 muscarinic receptor agonism; CHO-M1 cells, Fluo-4 calcium fluorescence, agonist mode; active compounds read high; B-score at 10 µM; 64,000 compounds, 3% hits; AID 626;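 active = fluorescence rise, raw or as B-score row- and column-corrected plate score, outside the 99.7% band of its plate's samples, either direction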
D1 allo mod: allosterically modulates the human D1 dopamine receptor | B-score at 10 µM | HEK293 D1, CRE-luciferase, dopamine EC30 potentiation; actives deviate in either direction | AID 641 | P21728 | 58,000 compounds, 5.9% hits;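 active = luminescence count or its row- and column-corrected plate score outside the 99.7% band of the plate's sample wells, on either side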
Target sequence (P21728 whole entry, looked up): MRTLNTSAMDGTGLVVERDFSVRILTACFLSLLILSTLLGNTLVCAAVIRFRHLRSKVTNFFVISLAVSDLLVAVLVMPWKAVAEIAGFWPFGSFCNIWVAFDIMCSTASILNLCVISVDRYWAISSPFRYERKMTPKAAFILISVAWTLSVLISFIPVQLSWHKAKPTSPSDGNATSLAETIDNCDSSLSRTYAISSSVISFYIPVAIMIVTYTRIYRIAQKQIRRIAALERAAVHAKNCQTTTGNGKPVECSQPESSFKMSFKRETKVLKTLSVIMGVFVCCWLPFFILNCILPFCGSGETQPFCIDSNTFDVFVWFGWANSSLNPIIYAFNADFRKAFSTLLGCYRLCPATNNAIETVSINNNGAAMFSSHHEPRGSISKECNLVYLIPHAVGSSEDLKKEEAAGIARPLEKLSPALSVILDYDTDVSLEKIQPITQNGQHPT
M1 antagonist: antagonists of rat M1 muscarinic receptor. 64,000 compounds, 3.4% hits. CHO-M1 cells, Fluo-4 calcium, ACh EC80 antagonist mode; active compounds read low. AID 628. P08482. B-score at 10 µM;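 active = calcium fluorescence response, raw or row-and-column corrected B-score, differing from the plate sample mean either way at a set confidence level, mostly lower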
M1 agonist conf: rat M1 muscarinic agonism, confirmation; shares compounds with M1 agonist; CHO-M1 cells, Fluo-4 calcium fluorescence, agonist mode; actives lie on both sides; fluorescence change (max-min) at 10 µM; 1,700 compounds, 19% hits; AID 1488;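 active = fluorescence change differs from the solvent-only DMSO control mean at a set confidence level in both duplicate runs; inconclusive = differs from solvent-only control mean in just one of two runs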;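 note: an EC20 dose of acetylcholine follows compound addition during the same imaging run; raw fluorescence intensity difference in instrument units with no normalization to controls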
M4 ag counter: counter-screen for M1 agonists: activity at rat M4 receptor. shares compounds with M1 agonist. CHO M4/Gqi5 cells, Fluo-4 calcium fluorescence, agonist mode; actives lie on both sides. fluorescence change (max-min) at 10 µM. 1,700 compounds, 9% hits. AID 1741;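 active = fluorescence change differing from the plate's solvent-only control wells at 99.7% confidence in both duplicates, whether higher or lower; inconclusive = differs from solvent controls in only one of two duplicates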
Active calls of the source: *; ? = inconclusive; . = no result given.

SMILES	Htt clearance	AP complement	M1 agonist	D1 allo mod	M1 antagonist	M1 agonist conf	M4 ag counter
O=C(Nc1cccc(C(F)(F)F)c1)C12CC3CC(CC(C3)C1)C2	40	.	.	.	.	.	.
CCOC(=O)c1cnn2c(C)cc(-c3ccc(F)cc3)nc12	8	0	-0.83	-0.72	0.81	.	.
O=c1c(-c2ccccc2)[n+]([O-])c2ccccc2n1O	.	-3	9.3*	-1.2	-0.17	42	5.1
Cc1ccc(S(=O)(=O)N2CCOCC2)cc1C(=O)Nc1ccc(-c2cn3ccsc3n2)cc1	.	17	3.3*	-3.6	-0.0062	-8.1	?
COc1ccccc1N1CCN(C(=O)CSc2ncccc2-c2nc3ccccc3[nH]2)CC1	.	-10	13*	-0.82	-0.56	?	-62
CCn1c(N)c(C(=O)NCC2CCCO2)sc1=S (centres undefined)	.	8	6.7*	1.7	-0.083	-7.8	-3.5
O=C(CCN1CCCCCC1)c1ccccc1	39	.	.	.	.	.	.
CCOc1cc(S(=O)(=O)NCC2OCCc3ccccc32)c(OCC)cc1-n1cnnn1 (centres undefined)	.	11	0.046	-0.12	0.6	.	.
COC(=O)c1ccc2c(c1)SC1=C(CCCC1=O)N2	-8	3	11*	-0.91	0.63	55	?
Cc1onc(-c2c(F)cccc2Cl)c1C(=O)Nc1ccc(S(=O)(=O)Nc2ncccn2)cc1	-4	5	-0.56	0.06	-0.23	.	.
COc1ccccc1N1CCN(C(=O)c2ccc(CS(=O)(=O)c3ccccc3OC)o2)CC1	.	19	4.5*	-0.39	-0.71	-13	?
CC1Cc2nc(SCC(=O)Nc3ccc4c(c3)OCO4)n(-c3ccc(F)cc3)c(=O)c2S1 (centres undefined)	.	10	0.66	-0.063	0.43	.	.
COc1ccc(C2C3=C(CC(C)(C)CC3=O)Nc3c2c(=O)[nH]c(=O)n3Cc2ccccc2)cc1OC (centres undefined)	52	12	9.9*	0.43	-1.1	28	8.1
CC(C)(C)OC(=O)N1CC=C2C(C#N)=C(N)C(C#N)(C#N)C(c3cccs3)C2C1 (centres undefined)	.	4	4.7*	0.039	-0.78	-8.3	?
CCCCn1c(=NC(=O)c2ccc3c(c2)OCO3)c(C#N)cc2c(=O)n3cccc(C)c3nc21	0	16	13*	2	-0.87	?	-44
COc1cc2c(=O)nc3n(c2cc1OC)C(c1ccccc1)N=C(N)N3 (centres undefined)	.	5	2.4*	0.38	-1.2	-17	-38
O=C(CNC(=O)c1ccco1)OC(C(=O)c1ccccc1)c1ccccc1 (centres undefined)	-44	1	6.7*	.	0.023	-9.8	?
Cc1c(Cc2ccc3c(c2)OCO3)sc(NC(=O)C(C)(C)C)c1C#N	6	.	.	.	.	.	.
Clc1ccc(OCCN2CCN(c3ncnc4sccc34)CC2)cc1	.	11	4.5*	-2.9	-3.3*	15	-21
Clc1c(CSc2nc3ccccc3o2)nc2ccccn12	.	21	21*	-0.61	-1.2	2.1	-23
CCCS(=O)(=O)N1CCN(CC2CC3C=CC2C3)CC1 (centres undefined)	-28	4	3.1*	0.47	0.59	-9.9	?
O=c1c(=O)n(O)c2ccccc2n1O	.	11	-0.19	0.1	0.22	.	.
O=C(CN(Cc1ccco1)C(=O)CNS(=O)(=O)c1ccc(F)cc1)NCCc1ccccc1	.	4	2.5*	-1.1	-0.96	?	?
O=C(Nc1cccnc1)c1cccc(S(=O)(=O)N2CCOCC2)c1	.	10	0.022	-0.027	0.15	.	.
O=C(CSCC(=O)N1CCCCC1)Nc1nc(-c2cccs2)cs1	.	10	5.7*	-2	-1.8	8.5	-11
SMILES	Htt clearance	AP complement	M1 agonist	D1 allo mod	M1 antagonist	M1 agonist conf	M4 ag counter
CCOC(=O)c1cc2c(=O)n3cccc(C)c3nc2n(Cc2ccco2)c1=NC(=O)c1ccccc1	13	.	.	.	.	.	.
O=S(=O)(NCCCCCNS(=O)(=O)c1ccccc1)c1ccccc1	.	14	-1.7*	1.2	-1.3	16	-6.8
CC(=O)Nc1ccc(OCC(O)CN2CCN(c3cc(Cl)ccc3C)CC2)cc1 (centres undefined)	-7	8	-0.37	0.036	-2.6	.	.
Cc1ccccc1N1C(=O)c2cccc3c(N(C)CCO)ccc(c23)C1=O	10	20	91*	2.1	-0.15	868*	912*
O=C(C1CCC(CNc2c(N3CCCCC3)c(=O)c2=O)CC1)N1CCN(c2ccccn2)CC1 (centres undefined)	.	16	0.061	.	-0.12	.	.
N=c1c(S(=O)(=O)c2ccccc2)cc2c(=O)n3ccccc3nc2n1Cc1ccco1	.	9	9*	2.9	0.14	15	-22
Cc1nn(-c2ccccc2)c(N2CCCC2)c1/C=N/n1cnc2scc(-c3ccccc3)c2c1=O	1	22	9.1*	-0.11	-2.4*	5.6	-15
COC(CN1C(=O)C(O)=C(C(C)=O)C1c1ccccn1)OC (centres undefined)	-35	.	.	.	.	.	.
CSc1cccc(NS(=O)(=O)c2ccccc2)c1	.	12	1.4	0.23	0.7	.	.
O=C(Nc1ccc2c(c1)OCO2)N1CCN(c2cccc(C(F)(F)F)c2)CC1	41	19	2.9*	.	-2.2	?	?
CCc1cc(=O)oc2cc(OCC(=O)O)c(Cl)cc12	-66	12	-0.63	0.38	-0.018	.	.
Cc1ccc(OCCn2cc(C#N)c3ccccc32)cc1	6	.	.	.	.	.	.
O=C(c1ccccc1/S(=N/S(=O)(=O)c1ccccc1)N1CCOCC1)N1CCOCC1 (centres undefined)	64	10	-1.6	-0.011	-0.0015	.	.
COCCn1c(-c2ccccc2)nc2oc3ccccc3c(=O)c2c1=O	.	3	2.4*	0.5	0.066	-25*	-96*
CCS(=O)(=O)c1ccc2oc(SCC(=O)NC3CCCC(C)C3C)nc2c1 (centres undefined)	2	.	.	.	.	.	.
Cc1sc2ncn(CC(=O)NCCCC(=O)N3CCN(c4ncccn4)CC3)c(=O)c2c1C	34	4	0.11	0.77	-0.52	.	.
O=C(c1ccco1)N1CCN(C(=O)c2cc3c(=O)oc4ccccc4c3s2)CC1	.	7	.	0.89	.	.	.
CCOC(=O)c1nnn(-c2ccccc2C#N)c1C	.	8	-0.85	-0.67	0.00063	.	.
CCOC(=O)CSc1nnc(CSc2nc3sc4c(c3c(=O)[nH]2)CCC4)n1-c1ccccc1	-24	.	.	.	.	.	.
Cc1c(C(=O)OCC(=O)c2c(N)n(CC(C)C)c(=O)n(C)c2=O)oc2ccccc12	-58	-6	.	.	.	.	.
